Experimental data: ChEMBL document CHEMBL3758103, “Anti-herpetic and anti-dengue activity of abietane ferruginol analogues synthesized from (+)-dehydroabietylamine” (Eur J Med Chem, 2016)
The source made the active and inactive calls. The rule behind the calls is not given here.

What was measured:
Fusarium oxysporum = experiment: Antifungal activity against Fusarium oxysporum ATCC 48112 assessed as microbial growth inhibition after 48 hrs by microdilution assay; assay type: functional, organism-based
Method in brief: (§1)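 Broth microdilution under CLSI M38-A with modifications, in duplicate, at final compound concentrations of 50–3.125 μg/mL. […] Values are the geometric mean of duplicate tests in three assays. Assay DMSO was 0.05%.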

Aspergillus fumigatus = experiment: Antifungal activity against Aspergillus fumigatus ATCC 204305 assessed as microbial growth inhibition by microdilution assay; assay type: functional, organism-based; method in brief: as §1
Candida parapsilosis = experiment: Antifungal activity against Candida parapsilosis ATCC 22019 assessed as microbial growth inhibition after 24 hrs by microdilution assay; assay type: functional, organism-based
Method in brief: (§2)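 Yeast microdilution by the AFST-EUCAST method at an inoculum of 1–5 × 10^5 CFU/mL, final compound concentrations 50–3.125 μg/mL, in duplicate. MIC is the lowest concentration giving 90% growth reduction after 24 h at 35 °C. Untreated inoculum served as negative control. Values are the geometric mean of duplicate tests in three assays.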

Vero [1] = experiment: Selectivity index, ratio of IC50 for African green monkey Vero cells to IC50 for human U937 cells; assay type: functional
Method in brief: (§3)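 SI calculated as Vero IC50 divided by HeLa, Jurkat or U937 IC50, all from the 48 h MTT assay.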

HeLa [2] = experiment: Selectivity index, ratio of IC50 for African green monkey Vero cells to IC50 for human HeLa cells; assay type: functional; method in brief: as §3
HeLa [3] = experiment: Cytotoxicity against human HeLa cells assessed as cell growth inhibition after 48 hrs by MTT assay; assay type: functional, cell-based
Method in brief: (§4)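 MTT assay. Vero and HeLa cells plated at 2.0 × 10^4/well and preincubated 24 h; Jurkat and U937 plated at 3.0 × 10^4/well. Compounds were applied 48 h at 37 °C, 5% CO2, with 0.05% DMSO. Absorbance read at 570 nm and IC50 taken by linear regression. Values are the geometric mean of two experiments in quadruplicate.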

Candida tropicalis = experiment: Antifungal activity against Candida tropicalis ATCC 200956 assessed as microbial growth inhibition after 24 hrs by microdilution assay; assay type: functional, organism-based; method in brief: as §2
Aspergillus terreus = experiment: Antifungal activity against Aspergillus terreus CDC 317 assessed as microbial growth inhibition by microdilution assay; assay type: functional, organism-based; method in brief: as §1
Candida albicans = experiment: Antifungal activity against Candida albicans […] assessed as microbial growth inhibition after 24 hrs by microdilution assay; assay type: functional, organism-based; method in brief: as §2
[4] = Cytotoxicity against human U937 cells assessed as cell growth inhibition after 48 hrs by MTT assay; assay type: functional, cell-based; settings: U-937, 48 h; method in brief: as §4
Jurkat [5] = experiment: Selectivity index, ratio of IC50 for African green monkey Vero cells to IC50 for human Jurkat cells; assay type: functional; method in brief: as §3
Vero [6] = experiment: Cytotoxicity against African green monkey Vero cells assessed as cell growth inhibition after 48 hrs by MTT assay; assay type: cell-based; settings: Chlorocebus sabaeus; method in brief: as §4
Jurkat [7] = experiment: Cytotoxicity against human Jurkat cells assessed as cell growth inhibition after 48 hrs by MTT assay; assay type: functional, cell-based; method in brief: as §4
Aspergillus flavus = experiment: Antifungal activity against Aspergillus flavus ATCC 204304 assessed as microbial growth inhibition by microdilution assay; assay type: functional, organism-based; method in brief: as §1
Human alphaherpesvirus 1 [8] = experiment: Antiviral activity against HHV1 CDC Atlanta infected in African green monkey Vero cells assessed as reduction of viral titer at maximal non-toxic concentration after 48 hrs by crystal violet staining assay relative to control; assay type: functional
Method in brief: (§5)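 End-point titration on Vero monolayers (2.0 × 10^4 cells/well, ≥80% confluent) with 10 TCID50 virus. Virus–compound mixtures (6.25–50 μg/mL) in DMEM/2% FBS with CMC (1% for HHV-1, 0.5% for HHV-2) were held 15 min at room temperature. Incubation was 48 h (HHV-1) or 72 h (HHV-2) at 37 °C, then formaldehyde/crystal violet staining and plaque counting. Read-out is the viral titer reduction factor. Two experiments in quadruplicate.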

Vero [9] = experiment: Cytotoxicity against African green monkey Vero cells assessed as inhibition of cell proliferation after 72 hrs; assay type: cell-based; settings: Chlorocebus sabaeus
Human alphaherpesvirus 2 [10] = experiment: Antiviral activity against HHV-2 VR-734-G infected in African green monkey Vero cells assessed as reduction in plaque formation administered post viral infection after 72 hrs by crystal violet staining technique; assay type: functional, organism-based; settings: Human alphaherpesvirus 2, VR-734-G
Method in brief: (§6)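 Plaque reduction on Vero monolayers (2.5 × 10^4 cells/well) infected with 100 PFU/well. Pre-infection arm: virus–compound mixture added for 1 h at 37 °C, PBS wash, then CMC overlay. Post-infection arm: virus adsorbed 1 h, washed, then compound given in CMC. CMC was 1% for HHV-1, 0.75% for HHV-2 and 2% for DENV-2. Plates ran 72 h (HHV) or 8 days (DENV-2) before crystal violet staining. EC50 came from linear regression over ≥4 dilutions in quadruplicate.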

Human alphaherpesvirus 2 [11] = experiment: Antiviral activity against HHV-2 VR-734-G infected in African green monkey Vero cells assessed as maximal non toxic concentration causing reduction of viral titer after 72 hrs by crystal violet staining assay; assay type: functional; method in brief: as §5
Human alphaherpesvirus 1 [12] = experiment: Antiviral activity against HHV-1 CDC Atlanta infected in African green monkey Vero cells assessed as reduction in plaque formation administered post viral infection after 72 hrs by crystal violet staining technique; assay type: functional, organism-based; settings: Human alphaherpesvirus 1, CDC Atlanta, Vero, 72 h; read-out: EC50; method in brief: as §6
Human alphaherpesvirus 2 [13] = experiment: Antiviral activity against HHV-2 VR-734-G infected in African green monkey Vero cells assessed as reduction of viral titer at maximal non-toxic concentration after 72 hrs by crystal violet staining assay relative to control; assay type: functional; method in brief: as §5

Row | Compound | Activity (Fusarium oxysporum) | Activity (Aspergillus fumigatus) | Activity (Candida parapsilosis) | Ratio IC50 (Vero [1]) | Ratio IC50 (HeLa [2]) | IC50 (HeLa [3]) | Activity (Candida tropicalis) | Activity (Aspergillus terreus) | Activity (Candida albicans) | IC50 [4] | Ratio IC50 (Jurkat [5]) | IC50 (Vero [6]) | IC50 (Jurkat [7]) | Activity (Aspergillus flavus) | fold change (FC) (Human alphaherpesvirus 1 [8]) | IC50 (Vero [9]) | EC50 (Human alphaherpesvirus 2 [10]) | MNTD (Human alphaherpesvirus 2 [11]) | EC50 (Human alphaherpesvirus 1 [12]) | fold change (FC) (Human alphaherpesvirus 2 [13])
1 | CC(C)c1cc2c(cc1O)[C@@]1(C)CCCC(C)(C)[C@@H]1CC2 [FERRUGINOL] | inactive | inactive | inactive | 4.2 | 1.4 | 64.9 µM | inactive | inactive | inactive | 21.3 µM | 1.9 | 90.4 µM | 48.2 µM | inactive |  |  |  |  |  | 
2 | CC(=O)Oc1cc2c(cc1C(C)C)CC[C@H]1[C@](C)(CN3C(=O)c4c(Cl)c(Cl)c(Cl)c(Cl)c4C3=O)CCC[C@]21C | inactive | inactive | inactive |  |  | > 40 µM | inactive | inactive | inactive | > 40 µM |  |  | > 40 µM | inactive |  |  |  |  |  | 
3 | CC(=O)Oc1cc2c(cc1C(C)C)CC[C@H]1[C@](C)(CN3C(=O)c4ccccc4C3=O)CCC[C@]21C | inactive | inactive | inactive |  |  | > 50 µM | inactive | inactive | inactive | > 50 µM |  |  | > 50 µM | inactive |  |  |  |  |  | 
4 | Cc1ccc(S(=O)(=O)NC[C@]2(C)CCC[C@]3(C)c4cc(O)c(C(C)C)cc4CC[C@@H]23)cc1 | inactive | inactive | inactive | 2.3 |  | > 50 µM | inactive | inactive | inactive | 36 µM | 2.7 | 82.5 µM | 30.9 µM | inactive |  |  |  |  |  | 
5 | COc1cccc2c1C(=O)c1c(O)c3c(c(O)c1C2=O)C[C@@](O)(C(=O)CO)C[C@@H]3O[C@H]1C[C@H](N)[C@H](O)[C@H](C)O1 [DOXORUBICIN] |  |  |  |  |  | 0.834 µM |  |  |  | 0.077 µM |  | 1.93 µM | 0.012 µM |  |  |  |  |  |  | 
6 | Nc1nc2c(ncn2COCCO)c(=O)[nH]1 [ACYCLOVIR] |  |  |  |  |  |  |  |  |  |  |  |  |  |  | 10000 | > 1700 µM | 0.27 µM | 6.7 µM | 2.2 µM | 1000
7 | CC(=O)Oc1cc2c(cc1C(C)C)C(=O)C[C@H]1[C@](C)(CN3C(=O)c4c(Cl)c(Cl)c(Cl)c(Cl)c4C3=O)CCC[C@]21C | inactive | inactive | inactive | >38.5 | >43.8 | 7.3 µM | inactive | inactive | inactive | 8.3 µM | >26 | > 320 µM | 12.3 µM | inactive |  |  |  |  |  | 
8 | CC(=O)O[C@H]1C(=O)[C@@]2(C)[C@H]([C@H](OC(=O)c3ccccc3)[C@]3(O)C[C@H](OC(=O)[C@H](O)[C@@H](NC(=O)c4ccccc4)c4ccccc4)C(C)=C1C3(C)C)[C@]1(OC(C)=O)CO[C@@H]1C[C@@H]2O [PACLITAXEL] |  |  |  |  |  | 0.099 µM |  |  |  |  |  | 0.65 µM | 0.0005 µM |  |  |  |  |  |  | 
9 | CC(=O)Oc1cc2c(cc1C(C)C)/C(=N\S(=O)(=O)c1ccc(C)cc1)C[C@H]1[C@](C)(CN3C(=O)c4c(Cl)c(Cl)c(Cl)c(Cl)c4C3=O)CCC[C@]21C | inactive | inactive | inactive |  |  | > 30 µM | inactive | inactive | inactive | > 30 µM |  |  | > 30 µM | inactive |  |  |  |  |  | 
10 | CC(C)c1cc2c(cc1O)[C@@]1(C)CCC[C@@](C)(CN3C(=O)c4c(Cl)c(Cl)c(Cl)c(Cl)c4C3=O)[C@@H]1CC2 | inactive | inactive | inactive |  | 9.2 | 29 µM | inactive | inactive | inactive | > 40 µM | 12.2 | 267 µM | 21.9 µM | inactive |  |  |  |  |  | 
11 | CC(C)c1cc2c(cc1O)[C@@]1(C)CCC[C@@](C)(CN)[C@@H]1CC2 | inactive | inactive | inactive |  |  | > 80 µM | inactive | inactive | inactive | > 80 µM | 0.8 | 39.8 µM | 49.4 µM | inactive |  |  |  |  |  | 
